Measurements from different studies.
Compare with care: the assays were run in different laboratories.
CDK7: Cyclin-dependent kinase 7 (CDK7, Homo sapiens, UniProt P50613)
CDK7 with cyclin H: Cyclin-dependent kinase 7, with cyclin H (CDK7, Homo sapiens, UniProt P50613)

Structure (SMILES) | target | assay | conditions | quantity | result
Nc1ncc(-c2nc(N3CCOCC3)nc(N3CCOCC3)n2)c(C(F)F)n1 | CDK7 | binding, competition with immobilised ligand | 10 µM | remaining binding | 56%
Cn1cc(-c2cc(F)cc(N3CCn4c(cc5c4CCCC5)C3=O)c2CO)cc(Nc2ccc(N3CCN(C4COC4)CC3)cn2)c1=O | CDK7 with cyclin H | enzyme activity, inhibitor | 0.1 µM | inhibition | 4%
Cc1nn(C)cc1-c1nc2c(N3CCN(Cc4ccc(Cl)cc4)CC3)c(Cl)cnc2[nH]1 | CDK7 | binding, competition with immobilised ligand | 1 µM | remaining binding | 100%
CCN1CCN(Cc2ccc(C(=O)Nc3ccc(C)c(Oc4ccc5c(c4)CC(=O)N5)c3)cc2C(F)(F)F)CC1 | CDK7 | binding, competition with immobilised ligand | 1 µM | remaining binding | 84%
CNC(=O)Oc1ccc2c(c1)[C@]1(C)CCN(C)[C@@H]1N2C | CDK7 with cyclin H | enzyme activity, inhibitor, ADP detection | 10 µM | inhibition | -4.5%
Cn1cncc1[C@](O)(COc1ccc(C#N)cc1-c1ccc(OC(F)(F)F)cc1)c1ccc(C#N)cc1 | CDK7 | cell-free assay, competition with immobilised ligand | 1 µM | remaining binding | 95%
C[C@]12CC[C@H](O)CC1=CC[C@@H]1[C@@H]2CC[C@]2(C)C(=O)CC[C@@H]12 | CDK7 with cyclin H | enzyme activity, inhibitor, ADP detection | 10 µM | inhibition | -2%
COc1ncccc1-c1cnn2ccc(N3CCN(C(=O)OC(C)C)CC3)nc12 | CDK7 | binding, competition with immobilised ligand | 1 µM | remaining binding | 100%
COc1cc2occc2c2oc(=O)ccc12 | CDK7 with cyclin H | enzyme activity, inhibitor, ADP detection | 10 µM | inhibition | -29.9%
Cn1cc(-c2cccc(N3CCc4c(sc5c4CC(C)(C)C5)C3=O)c2CO)cc(Nc2ccncn2)c1=O | CDK7 with cyclin H | enzyme activity, inhibitor | 1 µM | inhibition | -11%
